Data from the RNAGym collection of RNA variant scans (doi:10.1002/anie.201605470).

B1: Osa-1-4 twister ribozyme (parent)
chain: CCGCCUAACACUGCCAAUGCCGGUCCCAAGCCCGGAUAAAAGUGGAGGGGGCGG

Variants of: B1
Test: self-cleavage, relative activity (ratio to wild type); higher = more cleavage; co-transcriptional
In short: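 A DNA template encoding a 54-nucleotide twister ribozyme from Oryza sativa was made so that each of the 48 positions downstream of the cleavage site carried 97 % wild-type base and 1 % of each other base. Transcription in vitro ran for 2 h at 37 °C, during which the ribozyme could cleave itself. Reverse transcription used a template-switching oligonucleotide, and the products were PCR-amplified and deep-sequenced. Each read was scored as cleaved or uncleaved by whether upstream sequence was present, and relative activity is the fraction cleaved normalised to wild type.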

Variant | self-cleavage
A17G C21U | 0.98
A17G C21A | 0.8
A17G C21G | 0.09
A17G C32G | 0.15
A17G C32A | 0.07
A17G C32U | 0.19
A17U C20A | 0.85
A17U C20U | 0.95
A17U C20G | 0.23
A17G G42A | 0.58
A17G G42C | 0.08
A17G G42U | 0.21
A17U C26G | 0.09
A17U C26U | 1
A17U C26A | 0.06
A17G G53C | 0.12
A17G G53A | 0.85
A17G G53U | 0.54
A17G U18A | 0.94
A17G U18G | 0.85
A17G U18C | 0.52
A17G U12C | 0.56
A17G U12G | 0.39
A17G U12A | 0.86

Variant | self-cleavage
A17U A8C | 0.11
A17U A8G | 0.62
A17U A8U | 0.42
A17G G44U | 0.74
A17G G44A | 0.88
A17G G44C | 0.88
A17U A41U | 0.96
A17U A41C | 0.98
A17U A41G | 0.9
A17G G51A | 0.44
A17G G51C | 0.14
A17G G51U | 0.3
A17G C14A | 0.19
A17G C14G | 0.29
A17G C14U | 0.69
A17G G30U | 0.05
A17G G30A | 0.05
A17G G30C | 0.06
A17U C15G | 0.54
A17U C15U | 0.64
A17U C15A | 0.62
A17U A7U | 0.09
A17U A7C | 0.05
A17U A7G | 0.43

Variant | self-cleavage
A17G G34A | 0.73
A17G G34U | 0.57
A17G G34C | 0.41
A17U A39G | 1.03
A17U A39U | 1.03
A17U A39C | 0.98
A17G G19A | 0.95
A17G G19U | 0.52
A17G G19C | 0.29
A17G G47A | 0.46
A17G G47U | 0.43
A17G G47C | 0.17
A17U C9A | 0.41
A17U C9U | 0.81
A17U C9G | 0.8
A17G C15G | 0.71
A17G C15A | 0.78
A17G C15U | 0.71
A17G C25A | 0.21
A17G C25G | 0.13
A17G C25U | 0.87
A17U C27A | 0.29
A17U C27G | 0.13
A17U C27U | 0.25

Variant | self-cleavage
A17G C20G | 0.19
A17G C20A | 0.89
A17G C20U | 0.97
A17U A46U | 0.1
A17U A46C | 0.04
A17U A46G | 0.09
A17G C27A | 0.35
A17G C27U | 0.29
A17G C27G | 0.13
A17G G50U | 0.99
A17G G50A | 0.51
A17G G50C | 0.91
A17G C26U | 0.88
A17G C26A | 0.08
A17G C26G | 0.12
A17G G23U | 0.08
A17G G23C | 0.08
A17G G23A | 0.43
A17U C14A | 0.18
A17U C14U | 0.79
A17U C14G | 0.25
A17G C52G | 0.9
A17G C52U | 1.01
A17G C52A | 0.95

Variant | self-cleavage
A17G G45A | 0.43
A17G G45C | 0.07
A17G G45U | 0.17
A17G G48U | 0.12
A17G G48C | 0.13
A17G G48A | 0.15
A17G G54U | 0.91
A17G G54A | 0.9
A17G G54C | 0.92
A17G G22A | 0.97
A17G G22U | 0.79
A17G G22C | 0.15
A17U C31G | 0.12
A17U C31U | 0.94
A17U C31A | 0.05
A17U A36U | 1.04
A17U A36C | 0.79
A17U A36G | 1.05
A17G C11U | 0.68
A17G C11G | 0.3
A17U C32G | 0.17
A17U C32U | 0.25
A17U C32A | 0.13
A17U A28G | 0.37

Variant | self-cleavage
A17U A28C | 0.94
A17U A28U | 0.97
A17G U24A | 0.43
A17G U24C | 0.36
A17G U24G | 0.03
A17G G35U | 0.77
A17G G35A | 0.79
A17G G35C | 0.66
A17U A38U | 1.02
A17U A38G | 1.02
A17U A38C | 0.98
A17G C33U | 0.19
A17G C33A | 0.18
A17G C33G | 0.07
A17U A29U | 0.19
A17U A29G | 0.35
A17U A29C | 0.05
A17G G13C | 0.03
A17G G13U | 0.04
A17G G13A | 0.23
A17G U43G | 0.51
A17G U43A | 0.81
A17G U43C | 0.72
A17G G49U | 0.25

Variant | self-cleavage
A17G G49C | 0.08
A17G G49A | 0.26
A17U C25G | 0.1
A17U C25U | 0.93
A17U C25A | 0.14
A17G C31G | 0.22
A17G C31U | 0.9
A17G C31A | 0.05
A17U C21G | 0.09
A17U C21U | 1.05
A17U C21A | 0.83
A17G U37C | 1.02
A17G U37A | 0.63
A17G U37G | 1.01
A17U | 1.03
A17U C33G | 0.06
A17U C33A | 0.19
A17U A40U | 0.63
A17U A40G | 0.93
A17U A40C | 0.09
A17U C11A | 0.7
A17U C11G | 0.48
A17U C11U | 0.86
